This note sets out measurements from ChEMBL document CHEMBL1156108, “Synthesis and biological evaluation of p38alpha kinase-targeting dialkynylimidazoles” (Bioorg Med Chem Lett, 2009).

In series [1] the target is T1, Mitogen-activated protein kinase 14 (Homo sapiens, UniProt Q16539). Briefly: Inhibition of p38alpha at 10 uM by FRET assay. Summed up:
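Single-concentration screen against p38α, read at a fixed 60 min time-point. Reported as percent inhibition from tests run in duplicate.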

Series [2] deals with T1, Mitogen-activated protein kinase 14. The series is described as follows: Inhibition of p38alpha by FRET assay.
Series [3] deals with Cyclin-dependent kinase 1/cyclin B (Homo sapiens) (UniProt P06493+P14635+Q8WWL7+O95067). The series is described as follows: Inhibition of human CDK1/cyclin B at 20 uM by FRET assay. The format is protein-complex assay.
The target of the next series is CYP2D6 (Homo sapiens, UniProt P10635). The series is described as follows: Inhibition of CYP2D6 at 10 uM. The format is ADME.
Chain of CYP2D6 (P10635 whole entry): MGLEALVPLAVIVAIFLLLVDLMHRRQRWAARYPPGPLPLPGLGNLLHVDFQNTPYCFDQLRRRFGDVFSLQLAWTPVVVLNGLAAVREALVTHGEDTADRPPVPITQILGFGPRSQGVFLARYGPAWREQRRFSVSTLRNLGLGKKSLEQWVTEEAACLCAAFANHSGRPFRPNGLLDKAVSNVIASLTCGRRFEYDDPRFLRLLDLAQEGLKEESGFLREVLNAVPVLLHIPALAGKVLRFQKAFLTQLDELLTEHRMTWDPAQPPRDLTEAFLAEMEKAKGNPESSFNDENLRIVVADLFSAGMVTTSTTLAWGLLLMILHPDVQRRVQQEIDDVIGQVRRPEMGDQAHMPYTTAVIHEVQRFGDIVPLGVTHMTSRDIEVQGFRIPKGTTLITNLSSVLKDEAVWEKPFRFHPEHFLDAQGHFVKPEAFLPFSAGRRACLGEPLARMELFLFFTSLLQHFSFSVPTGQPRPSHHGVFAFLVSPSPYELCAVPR
The target in series [4] is Mitogen-activated protein kinase 11 (Homo sapiens, UniProt Q15759). Briefly: Inhibition of p38beta by FRET assay.
Series [5] in a line: Selectivity ratio for IC50 of p38alpha to IC50 of p38beta.
Series [6] addresses T2, Mitogen-activated protein kinase kinase kinase kinase 4 (Homo sapiens, UniProt O95819). Briefly: Inhibition of human MAP4K4 by FRET assay.
Series [7] deals with Tyrosine-protein kinase ABL1 (Homo sapiens) (UniProt P00519). Briefly: Inhibition of human ABL1 at 20 uM by FRET assay.
Series [8] addresses Activin receptor type-1B (Homo sapiens) (UniProt P36896). The series is described as follows: Inhibition of human ALK4 at 20 uM by FRET assay.
Series [9] addresses RAC-alpha serine/threonine-protein kinase (Homo sapiens) (UniProt P31749). Briefly: Inhibition of human AKT1 at 20 uM by FRET assay.
Series [10] addresses Aurora kinase A (Homo sapiens) (UniProt O14965). The series is described as follows: Inhibition of human Aurora A at 20 uM by FRET assay.
Series [11] addresses Tyrosine-protein kinase BTK (Homo sapiens) (UniProt Q06187). The series is described as follows: Inhibition of human BTK at 20 uM by FRET assay.
The target in series [12] is Serine/threonine-protein kinase Chk1 (Homo sapiens) (UniProt O14757). Briefly: Inhibition of human CHK1 at 20 uM by FRET assay.
The target of series [13] is Casein kinase I isoform gamma-2 (Homo sapiens) (UniProt P78368). The series is described as follows: Inhibition of human CK1gamma2 at 20 uM by FRET assay.
Series [14] has as its target Casein kinase II subunit alpha (Homo sapiens) (UniProt P68400). Briefly: Inhibition of human CK2alpha1 at 20 uM by FRET assay.
For series [15], the target named is Dual specificity tyrosine-phosphorylation-regulated kinase 3 (Homo sapiens) (UniProt O43781). Briefly: Inhibition of human DYRK3 at 20 uM by FRET assay.
Chain of Dual specificity tyrosine-phosphorylation-regulated kinase 3 (Homo sapiens) (O43781 whole entry): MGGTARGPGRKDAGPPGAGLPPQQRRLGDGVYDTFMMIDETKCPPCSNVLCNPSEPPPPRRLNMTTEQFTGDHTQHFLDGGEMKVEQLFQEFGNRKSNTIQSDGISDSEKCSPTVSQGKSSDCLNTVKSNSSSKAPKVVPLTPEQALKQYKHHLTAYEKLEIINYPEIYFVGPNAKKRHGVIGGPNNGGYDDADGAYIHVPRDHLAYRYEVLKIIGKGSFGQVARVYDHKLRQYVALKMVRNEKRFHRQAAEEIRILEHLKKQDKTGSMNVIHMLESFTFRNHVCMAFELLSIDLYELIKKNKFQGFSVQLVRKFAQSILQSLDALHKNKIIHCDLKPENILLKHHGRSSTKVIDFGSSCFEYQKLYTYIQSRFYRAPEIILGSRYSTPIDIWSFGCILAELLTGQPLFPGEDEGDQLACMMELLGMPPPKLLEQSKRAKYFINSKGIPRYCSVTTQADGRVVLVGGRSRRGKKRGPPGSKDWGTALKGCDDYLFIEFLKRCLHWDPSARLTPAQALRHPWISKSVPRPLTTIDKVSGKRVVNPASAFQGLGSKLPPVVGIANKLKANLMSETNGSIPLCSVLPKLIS
In series [16] the target is Epidermal growth factor receptor (Homo sapiens) (UniProt P00533). The series is described as follows: Inhibition of human EGFR at 20 uM by FRET assay.
For series [17], the target named is Ephrin type-A receptor 2 (Homo sapiens) (UniProt P29317). The series is described as follows: Inhibition of human EPHA2 at 20 uM by FRET assay.
Series [18] has as its target Receptor tyrosine-protein kinase erbB-2 (Homo sapiens) (UniProt P04626). The series is described as follows: Inhibition of human ERBB2 at 20 uM by FRET assay.
In series [19] the target is Fibroblast growth factor receptor 1 (Homo sapiens) (UniProt P11362). Briefly: Inhibition of human FGFR1 at 20 uM by FRET assay.
Chain of Fibroblast growth factor receptor 1 (Homo sapiens) (P11362 22-822 limits assumed): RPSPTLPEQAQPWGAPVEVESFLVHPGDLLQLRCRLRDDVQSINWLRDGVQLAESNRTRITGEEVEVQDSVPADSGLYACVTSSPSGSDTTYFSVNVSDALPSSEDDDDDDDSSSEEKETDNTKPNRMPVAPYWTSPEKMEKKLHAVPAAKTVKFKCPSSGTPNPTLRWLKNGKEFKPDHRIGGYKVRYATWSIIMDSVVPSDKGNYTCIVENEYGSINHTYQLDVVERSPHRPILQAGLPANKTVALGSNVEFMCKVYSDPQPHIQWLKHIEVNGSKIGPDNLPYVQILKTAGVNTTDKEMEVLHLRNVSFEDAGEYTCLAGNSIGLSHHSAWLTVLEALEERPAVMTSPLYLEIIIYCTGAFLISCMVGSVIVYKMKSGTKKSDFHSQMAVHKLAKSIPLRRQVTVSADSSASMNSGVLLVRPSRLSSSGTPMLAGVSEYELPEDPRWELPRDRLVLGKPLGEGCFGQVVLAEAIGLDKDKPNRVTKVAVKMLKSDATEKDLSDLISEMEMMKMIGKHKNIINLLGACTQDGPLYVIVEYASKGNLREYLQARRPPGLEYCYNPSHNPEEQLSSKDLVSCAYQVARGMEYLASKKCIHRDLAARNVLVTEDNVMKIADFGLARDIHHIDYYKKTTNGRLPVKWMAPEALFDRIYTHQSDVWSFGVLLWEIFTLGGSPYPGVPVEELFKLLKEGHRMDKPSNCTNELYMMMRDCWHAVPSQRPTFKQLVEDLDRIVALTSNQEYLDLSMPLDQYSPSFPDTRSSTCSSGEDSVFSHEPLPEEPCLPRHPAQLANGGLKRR
In series [20] the target is Receptor-type tyrosine-protein kinase FLT3 (Homo sapiens) (UniProt P36888). Briefly: Inhibition of human FLT3 at 20 uM by FRET assay.
In series [21] the target is Serine/threonine-protein kinase mTOR (Homo sapiens) (UniProt P42345). Briefly: Inhibition of human FRAP1 at 20 uM by FRET assay.
In series [22] the target is Glycogen synthase kinase-3 beta (Homo sapiens) (UniProt P49841). Briefly: Inhibition of human GSK3-beta at 20 uM by FRET assay.
In series [23] the target is Insulin-like growth factor 1 receptor (Homo sapiens) (UniProt P08069). Briefly: Inhibition of human IGF1R at 20 uM by FRET assay.
Series [24] has as its target Inhibitor of nuclear factor kappa-B kinase subunit beta (Homo sapiens) (UniProt O14920). Briefly: Inhibition of human IKK-beta at 20 uM by FRET assay.
For series [25], the target named is Insulin receptor (Homo sapiens) (UniProt P06213). The series is described as follows: Inhibition of human INSR at 20 uM by FRET assay.
The target in series [26] is Interleukin-1 receptor-associated kinase 4 (Homo sapiens) (UniProt Q9NWZ3). Briefly: Inhibition of human IRAK4 at 20 uM by FRET assay.
The target of series [27] is Tyrosine-protein kinase JAK3 (Homo sapiens) (UniProt P52333). Briefly: Inhibition of human JAK3 at 20 uM by FRET assay.
The target of series [28] is Vascular endothelial growth factor receptor 2 (Homo sapiens) (UniProt P35968). Briefly: Inhibition of human KDR at 20 uM by FRET assay.
Series [29] deals with Mast/stem cell growth factor receptor Kit (Homo sapiens) (UniProt P10721). The series is described as follows: Inhibition of human KIT at 20 uM by FRET assay.
The target in series [30] is Tyrosine-protein kinase Lck (Homo sapiens) (UniProt P06239). Briefly: Inhibition of human LCK at 20 uM by FRET assay.
Series [31] has as its target Dual specificity mitogen-activated protein kinase kinase 1 (Homo sapiens) (UniProt Q02750). The series is described as follows: Inhibition of human MEK1 at 20 uM by FRET assay.
Series [32] concerns the target T2, Mitogen-activated protein kinase kinase kinase kinase 4. Briefly: Inhibition of human MAP4K4 at 20 uM by FRET assay.
Series [33] has as its target Mitogen-activated protein kinase 1 (Homo sapiens) (UniProt P28482). The series is described as follows: Inhibition of human ERK2 at 20 uM by FRET assay.
Series [34] addresses Mitogen-activated protein kinase 12 (Homo sapiens) (UniProt P53778). The series is described as follows: Inhibition of human p38-gamma at 20 uM by FRET assay.
The target in series [35] is Mitogen-activated protein kinase 13 (Homo sapiens) (UniProt O15264). Briefly: Inhibition of human p38delta at 20 uM by FRET assay. Summed up: (§1)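 Single-point screen at one fixed concentration, run across a panel of 53 additional human kinases, which includes this enzyme.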
The target in series [36] is Mitogen-activated protein kinase 8 (Homo sapiens) (UniProt P45983). Briefly: Inhibition of human JNK1 at 20 uM by FRET assay.
In series [37] the target is Mitogen-activated protein kinase 9 (Homo sapiens) (UniProt P45984). Briefly: Inhibition of human JNK2 at 20 uM by FRET assay.
The target in series [38] is MAP kinase-activated protein kinase 2 (Homo sapiens) (UniProt P49137). Briefly: Inhibition of human MAPKAPK2 at 20 uM by FRET assay.
Series [39] deals with Serine/threonine-protein kinase MARK2 (Homo sapiens) (UniProt Q7KZI7). The series is described as follows: Inhibition of human MARK2 at 20 uM by FRET assay.
Series [40] has as its target Hepatocyte growth factor receptor (Homo sapiens) (UniProt P08581). The series is described as follows: Inhibition of human MET at 20 uM by FRET assay.
Series [41] concerns the target Platelet-derived growth factor receptor beta (Homo sapiens) (UniProt P09619). The series is described as follows: Inhibition of human PDGFRbeta at 20 uM by FRET assay.
The target of series [42] is Serine/threonine-protein kinase Nek1 (Homo sapiens) (UniProt Q96PY6). The series is described as follows: Inhibition of human NEK1 at 20 uM by FRET assay.
The target in series [43] is High affinity nerve growth factor receptor (Homo sapiens) (UniProt P04629). Briefly: Inhibition of human NTRK1 at 20 uM by FRET assay.
In series [44] the target is Serine/threonine-protein kinase PAK 4 (Homo sapiens) (UniProt O96013). The series is described as follows: Inhibition of human PAK4 at 20 uM by FRET assay.
The target in series [45] is Serine/threonine-protein kinase pim-1 (Homo sapiens) (UniProt P11309). The series is described as follows: Inhibition of human PIM1 at 20 uM by FRET assay.
For series [46], the target named is Serine/threonine-protein kinase PLK1 (Homo sapiens) (UniProt P53350). Briefly: Inhibition of human PLK1 at 20 uM by FRET assay.
In series [47] the target is cAMP-dependent protein kinase catalytic subunit alpha (Homo sapiens) (UniProt P17612). The series is described as follows: Inhibition of human PRKACA at 20 uM by FRET assay.
Series [48] has as its target Protein kinase C beta type (Homo sapiens) (UniProt P05771). Briefly: Inhibition of human PKCbeta1 at 20 uM by FRET assay.
The target of series [49] is RAF proto-oncogene serine/threonine-protein kinase (Homo sapiens) (UniProt P04049). The series is described as follows: Inhibition of human RAF1 at 20 uM by FRET assay.
The target of series [50] is Proto-oncogene tyrosine-protein kinase receptor Ret (Homo sapiens) (UniProt P07949). Briefly: Inhibition of human RET at 20 uM by FRET assay.
Chain of Proto-oncogene tyrosine-protein kinase receptor Ret (Homo sapiens) (P07949 whole entry): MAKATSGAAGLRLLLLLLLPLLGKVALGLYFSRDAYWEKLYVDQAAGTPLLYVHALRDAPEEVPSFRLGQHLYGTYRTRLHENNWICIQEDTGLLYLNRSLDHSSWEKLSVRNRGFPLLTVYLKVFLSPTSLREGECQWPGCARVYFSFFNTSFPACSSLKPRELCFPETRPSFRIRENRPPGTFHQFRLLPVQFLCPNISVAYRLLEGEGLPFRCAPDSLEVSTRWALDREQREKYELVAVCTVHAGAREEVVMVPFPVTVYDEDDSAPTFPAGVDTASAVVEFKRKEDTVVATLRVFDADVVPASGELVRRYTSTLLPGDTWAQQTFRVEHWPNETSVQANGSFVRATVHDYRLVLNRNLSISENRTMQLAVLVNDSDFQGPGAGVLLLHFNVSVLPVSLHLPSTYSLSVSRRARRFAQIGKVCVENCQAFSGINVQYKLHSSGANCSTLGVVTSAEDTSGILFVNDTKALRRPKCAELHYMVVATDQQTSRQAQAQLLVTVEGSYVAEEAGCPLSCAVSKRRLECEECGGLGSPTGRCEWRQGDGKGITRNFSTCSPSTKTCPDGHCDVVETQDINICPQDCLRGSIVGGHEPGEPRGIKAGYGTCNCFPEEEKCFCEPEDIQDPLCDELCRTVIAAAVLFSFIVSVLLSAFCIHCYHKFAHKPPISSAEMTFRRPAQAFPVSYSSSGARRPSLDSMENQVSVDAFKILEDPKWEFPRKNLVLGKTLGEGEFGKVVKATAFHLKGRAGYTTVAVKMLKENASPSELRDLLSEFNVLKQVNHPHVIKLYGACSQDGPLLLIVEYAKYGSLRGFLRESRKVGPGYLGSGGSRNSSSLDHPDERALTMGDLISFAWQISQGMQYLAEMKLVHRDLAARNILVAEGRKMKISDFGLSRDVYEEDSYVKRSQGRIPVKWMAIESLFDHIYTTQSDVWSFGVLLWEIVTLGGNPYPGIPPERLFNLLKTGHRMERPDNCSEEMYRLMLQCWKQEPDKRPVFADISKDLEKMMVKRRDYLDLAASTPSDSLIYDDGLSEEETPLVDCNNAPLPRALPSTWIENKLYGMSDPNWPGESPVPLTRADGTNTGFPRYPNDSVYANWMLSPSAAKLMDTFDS
The target in series [51] is Rho-associated protein kinase 1 (Homo sapiens) (UniProt Q13464). The series is described as follows: Inhibition of human ROCK1 at 20 uM by FRET assay.
Series [52] addresses Ribosomal protein S6 kinase alpha-3 (Homo sapiens) (UniProt P51812). Briefly: Inhibition of human RPS6KA3 at 20 uM by FRET assay.
In series [53] the target is Ribosomal protein S6 kinase beta-1 (Homo sapiens) (UniProt P23443). The series is described as follows: Inhibition of human p70S6K at 20 uM by FRET assay. The procedure, abridged: as §1
Chain of Ribosomal protein S6 kinase beta-1 (Homo sapiens) (P23443 whole entry, looked up): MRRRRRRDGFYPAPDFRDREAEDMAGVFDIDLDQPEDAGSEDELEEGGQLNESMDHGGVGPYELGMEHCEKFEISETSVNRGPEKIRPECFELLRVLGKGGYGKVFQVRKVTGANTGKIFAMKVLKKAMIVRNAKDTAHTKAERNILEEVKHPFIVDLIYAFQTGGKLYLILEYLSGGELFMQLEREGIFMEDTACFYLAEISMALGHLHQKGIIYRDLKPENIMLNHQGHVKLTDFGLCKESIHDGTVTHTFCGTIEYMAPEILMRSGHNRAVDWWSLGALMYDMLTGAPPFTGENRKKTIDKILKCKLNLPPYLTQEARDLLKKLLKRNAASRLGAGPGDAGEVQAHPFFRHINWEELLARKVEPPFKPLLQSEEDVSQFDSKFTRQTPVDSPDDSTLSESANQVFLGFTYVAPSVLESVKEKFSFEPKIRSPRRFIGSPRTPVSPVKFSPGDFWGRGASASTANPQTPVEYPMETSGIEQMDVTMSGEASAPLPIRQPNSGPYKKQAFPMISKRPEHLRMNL
The target in series [54] is Proto-oncogene tyrosine-protein kinase Src (Homo sapiens) (UniProt P12931). Briefly: Inhibition of human SRC at 20 uM by FRET assay.
The target of series [55] is Tyrosine-protein kinase SYK (Homo sapiens) (UniProt P43405). The series is described as follows: Inhibition of human SYK at 20 uM by FRET assay.
Series [56] concerns the target Angiopoietin-1 receptor (Homo sapiens) (UniProt Q02763). Briefly: Inhibition of human TEK at 20 uM by FRET assay.

One may read the inhibition as the drop in the measured response relative to a control, in per cent. The term IC50 denotes the concentration that gives 50% inhibition. Read a high IC50 as weaker potency.

T1 sequence (Q16539 whole entry): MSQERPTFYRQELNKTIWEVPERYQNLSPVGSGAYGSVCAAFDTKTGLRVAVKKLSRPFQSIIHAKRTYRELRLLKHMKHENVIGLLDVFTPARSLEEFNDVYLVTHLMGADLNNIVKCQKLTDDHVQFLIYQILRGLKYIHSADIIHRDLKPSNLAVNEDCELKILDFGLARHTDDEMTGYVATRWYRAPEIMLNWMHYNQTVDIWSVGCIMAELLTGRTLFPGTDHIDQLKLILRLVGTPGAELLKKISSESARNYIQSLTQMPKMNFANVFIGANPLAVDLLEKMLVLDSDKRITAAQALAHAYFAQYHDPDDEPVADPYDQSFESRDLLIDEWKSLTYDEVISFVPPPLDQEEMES
Chain of Protein kinase C beta type (Homo sapiens) (P05771 2-671 limits assumed): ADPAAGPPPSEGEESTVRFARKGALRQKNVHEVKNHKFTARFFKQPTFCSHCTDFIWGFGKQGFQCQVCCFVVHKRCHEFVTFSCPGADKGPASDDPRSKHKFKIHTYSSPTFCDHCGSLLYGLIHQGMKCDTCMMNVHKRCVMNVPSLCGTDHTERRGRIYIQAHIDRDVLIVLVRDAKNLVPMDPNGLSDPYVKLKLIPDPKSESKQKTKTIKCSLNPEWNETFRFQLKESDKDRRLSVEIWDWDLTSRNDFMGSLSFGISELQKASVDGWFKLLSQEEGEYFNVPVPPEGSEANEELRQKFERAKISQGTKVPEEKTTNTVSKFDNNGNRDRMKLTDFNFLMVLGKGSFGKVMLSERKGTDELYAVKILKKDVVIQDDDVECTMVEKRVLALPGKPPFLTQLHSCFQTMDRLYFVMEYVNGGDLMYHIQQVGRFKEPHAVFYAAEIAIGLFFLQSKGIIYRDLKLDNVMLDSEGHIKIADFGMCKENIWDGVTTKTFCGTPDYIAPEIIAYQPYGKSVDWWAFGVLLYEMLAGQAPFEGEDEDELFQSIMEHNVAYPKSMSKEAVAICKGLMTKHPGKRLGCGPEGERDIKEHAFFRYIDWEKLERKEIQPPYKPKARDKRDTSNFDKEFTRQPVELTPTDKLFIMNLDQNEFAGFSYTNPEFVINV
Chain of Dual specificity mitogen-activated protein kinase kinase 1 (Homo sapiens) (Q02750 whole entry): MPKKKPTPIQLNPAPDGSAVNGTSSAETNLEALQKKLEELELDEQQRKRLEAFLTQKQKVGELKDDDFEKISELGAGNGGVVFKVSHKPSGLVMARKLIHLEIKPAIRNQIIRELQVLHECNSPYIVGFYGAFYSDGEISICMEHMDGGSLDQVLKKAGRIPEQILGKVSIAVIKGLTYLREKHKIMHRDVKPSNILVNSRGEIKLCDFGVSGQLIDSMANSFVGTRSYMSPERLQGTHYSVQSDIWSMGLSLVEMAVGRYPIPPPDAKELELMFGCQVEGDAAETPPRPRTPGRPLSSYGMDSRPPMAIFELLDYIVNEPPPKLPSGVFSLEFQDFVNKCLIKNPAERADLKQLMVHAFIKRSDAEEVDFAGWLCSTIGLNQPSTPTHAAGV

Regarding `C#Cc1nc(-c2ccc(F)cc2)c(-c2ccncc2)n1C#Cc1ccccc1`, the inhibition in series [1] was 28%.

`OCCc1cc(Cl)n2c(-c3ccncc3)c(-c3ccc(F)cc3)nc2c1` registered an IC50 in [2] of 0.37 µM.

For `C#Cn1c(C#CCCO)nc(-c2ccc(F)cc2)c1-c1ccncc1`, the inhibition stood at 3% in [3]; 100% in [1]; 15% in series [7]; 72% in [8]; 29% in series [9]; 7% in series [10]. For the same molecule, the inhibition was found to be 9% in [11]; 5% in [12]; 36% in [13]; 3% in series [14]; 8% in [15]; 84% in series [16]. For the same molecule, the inhibition in series [17] came to 23%; in [18], 41%; in [19] it was 8%; in [20], 17%; in series [21], 6%; in [22], 44%. Further, the inhibition is -1% in [23]; 5% in [24]; 7% in series [25]; 1% in series [26]; 4% in [27]; 36% in series [28]. In addition, the inhibition in series [29] was determined as 5%; in series [30], 48%; in series [31], 10%; in series [32] it was 92%; in series [33], 6%; in series [34], 14%. Moreover, the inhibition in series [35] came out at 12%; in [36], 21%; in series [37], 88%; in series [38], 3%; in [39] it was 14%; in series [40] it was 11%. Moreover, the inhibition is 10% in series [41]; 11% in series [42]; 1% in series [43]; 8% in [44]; 3% in series [45]; 7% in series [46]. Moreover, the inhibition came to 50% in series [47]; 80% in series [48]; 82% in series [49]; 21% in series [50]; 15% in series [51]; 0% in series [52]. Besides, the inhibition in series [53] came to 7%; in series [54] it was 27%; in series [55], 3%; in series [56] it was 5%. Also, the inhibition at 10 µM against CYP2D6 came out at 4%. The IC50 in series [2] worked out at 0.2 µM; in series [4] it was 5.4 µM; in series [6] it was 4.2 µM. The Ratio IC50 in series [5] was more than 25.

Consider `OCCC#Cc1nc(-c2ccc(F)cc2)c(-c2ccncc2)n1C#Cc1ccccc1`, for which the inhibition in series [1] came to 75%.

For `OCCC#Cc1nc(-c2ccncc2)c(-c2ccc(F)cc2)n1C#Cc1ccccc1`, the inhibition in series [1] was 53%.

As to `C[S+]([O-])c1ccc(-c2nc(-c3ccncc3)c(-c3ccc(F)cc3)[nH]2)cc1` (stereo not given) [SB-203580], the inhibition at 10 µM at CYP2D6 was determined as 78%.

As to `C#Cc1nc(-c2ccncc2)c(-c2ccc(F)cc2)n1C#Cc1ccccc1`, in series [1], the inhibition worked out at 19%.

Consider `OCC#Cc1nc(-c2ccncc2)c(-c2ccc(F)cc2)n1C#Cc1ccccc1`, for which the inhibition in series [1] was 63%.

`OCC#Cc1nc(-c2ccc(F)cc2)c(-c2ccncc2)n1C#Cc1ccccc1`: the inhibition in series [1] was found to be 83%.
